The source made the active and inactive calls. No cut-off for these calls is given here.

In ChEMBL document CHEMBL1132971, “New azolidinediones as inhibitors of protein tyrosine phosphatase 1B with antihyperglycemic properties” (J Med Chem, 2000) one finds Decrease, inhibition and IC50 data, which are given here for 6 compounds.

Assay [1] concerns Mus musculus. The assay is described as follows: Evaluated for their ability to decrease plasma insulin levels in mouse at a dose 50 mg/kg/day. **p indicates <0.01. It counts as functional. In a few lines: (§1)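 Diabetic db/db or ob/ob mice dosed orally once daily for 4 days. Plasma glucose and insulin reported as percent change from a vehicle-treated group. 4-6 mice per group. Significance set at p < 0.05 or p < 0.01 versus vehicle; NS means generally less than -15% change.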

Assay [2] concerns Mus musculus. The assay is described as follows: Evaluated in vivo for their ability to decrease plasma glucose levels in diabetic C57BL/KsJ db/db mouse at a dose 100 mg/kg/day. *p indicates <0.05. It is filed as functional. In a few lines: (§2)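 Mice dosed orally once daily for 4 days; plasma glucose and insulin measured and expressed as percent change versus a vehicle-treated group (mean ± SE, 4-6 mice/group). NS is generally less than -15% change. Significance is versus vehicle-treated mice.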

Assay [3] relates to Mus musculus. Put plainly: Evaluated in vivo for their ability to decrease plasma glucose levels in diabetic C57BL/KsJ ob/ob mouse at a dose 50 mg/kg/day. It counts as functional, organism-based. A digest of the protocol:
as §1

The target in assay [4] is T1, Tyrosine-protein phosphatase non-receptor type 1 (Rattus norvegicus) (UniProt P20417).
T1 sequence (whole entry): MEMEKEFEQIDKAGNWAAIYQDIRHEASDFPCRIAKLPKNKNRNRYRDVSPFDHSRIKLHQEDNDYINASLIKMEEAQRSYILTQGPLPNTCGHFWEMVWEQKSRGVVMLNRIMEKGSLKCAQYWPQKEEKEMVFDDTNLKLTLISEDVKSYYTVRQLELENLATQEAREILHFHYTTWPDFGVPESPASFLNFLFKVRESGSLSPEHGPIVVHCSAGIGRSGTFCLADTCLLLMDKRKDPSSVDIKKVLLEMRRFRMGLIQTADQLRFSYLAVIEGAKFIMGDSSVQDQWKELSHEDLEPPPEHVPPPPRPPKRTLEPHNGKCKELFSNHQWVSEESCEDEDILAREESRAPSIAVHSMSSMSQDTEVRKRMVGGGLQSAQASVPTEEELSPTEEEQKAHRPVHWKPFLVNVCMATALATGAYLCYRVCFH
Put plainly: Inhibition of PTPase (PTP1B) activity in rat hepatic membrane at 50 uM concentration, using pNPP as the substrate. It counts as cell membranes. Particulars: Liver. In a few lines:
(§3)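 Liver membranes from male Sprague-Dawley rats (100-150 g), about 30 µg protein per well. Preincubated 10 min at 37 °C with compound in 1.25% DMSO in 50 mM HEPES pH 7.4. Then 6.33 mM pNPP for 30 min at 37 °C, stopped with NaOH. p-Nitrophenol read at 410 nm. Run in triplicate. Reported as percent of untreated control.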

For assay [5], the system named is Mus musculus. Put plainly: Evaluated in vivo for their ability to decrease plasma glucose levels in diabetic C57BL/KsJ db/db mouse at a dose 100 mg/kg/day; NS is non significant, generally less than - 15% change. It counts as functional, organism-based. In a few lines:
as §1

The target of assay [6] is T2, Tyrosine-protein phosphatase non-receptor type 1 (Mus musculus) (UniProt P35821).
T2 sequence (whole entry): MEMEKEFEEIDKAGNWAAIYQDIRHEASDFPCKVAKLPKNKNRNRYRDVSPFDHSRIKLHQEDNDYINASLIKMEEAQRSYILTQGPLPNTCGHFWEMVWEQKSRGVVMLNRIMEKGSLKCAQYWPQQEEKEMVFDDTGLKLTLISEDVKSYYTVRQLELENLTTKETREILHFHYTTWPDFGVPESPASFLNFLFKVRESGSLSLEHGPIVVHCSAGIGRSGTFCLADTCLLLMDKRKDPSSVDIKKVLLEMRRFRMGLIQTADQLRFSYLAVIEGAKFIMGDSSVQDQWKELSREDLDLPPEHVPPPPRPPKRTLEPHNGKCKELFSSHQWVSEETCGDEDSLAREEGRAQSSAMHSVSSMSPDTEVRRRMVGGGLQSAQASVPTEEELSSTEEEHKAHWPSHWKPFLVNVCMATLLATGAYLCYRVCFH
The assay is described as follows: In vivo ability to decrease plasma glucose levels in diabetic C57BL/KsJ ob/ob mouse at a dose 100 mg/kg/day. It counts as functional, organism-based. In a few lines:
as §1

Assay [7] addresses T3, Tyrosine-protein phosphatase non-receptor type 1 (Rattus norvegicus, UniProt P20417).
T3 sequence (P20417 whole entry): T1 sequence (whole entry)
Put plainly: Inhibition of PTPase activity using recombinant r-PTP1B and IR-triphosphopeptide as substrate; ND is no data. In a few lines:
(§4)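 Rat recombinant PTP1B in 33 mM TRIS-HCl, 2 mM EDTA, 50 mM β-mercaptoethanol, pH 7.4 (about 1000-2000 nmol/min/mg). Preincubated 10 min at 37 °C with or without compound in HEPES buffer pH 7.4. Released phosphate read by malachite green-ammonium molybdate at 650 nm against a phosphate standard. Quadruplicates. IC50 by four-parameter logistic fit.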

The target of assay [8] is T2, Tyrosine-protein phosphatase non-receptor type 1 (Mus musculus). The assay is described as follows: Ability to decrease plasma insulin levels in mouse at a dose 100 mg/kg/day. It counts as functional, organism-based. In a few lines:
as §1

For assay [9], the target named is T1, Tyrosine-protein phosphatase non-receptor type 1 (Rattus norvegicus). The assay is described as follows: Inhibition of PTPase activity in rat hepatic membrane at a concentration of 250 uM using pNPP as the substrate. It counts as cell membranes. The settings on record: Liver. A digest of the protocol: as §3
Assay [10] has as its system Mus musculus. The assay is described as follows: Evaluated in vivo for their ability to decrease plasma glucose levels in diabetic C57BL/KsJ db/db mouse at a dose 100 mg/kg/day.([…]). It is filed as functional. In a few lines: as §1
Assay [11] concerns Mus musculus. The assay is described as follows: Evaluated in vivo for their ability to decrease plasma glucose levels in diabetic C57BL/KsJ db/db mouse at a dose 100 mg/kg/day. It is filed as functional. In a few lines:
as §1

The test system of assay [12] is Mus musculus. Put plainly: Evaluated for their ability to decrease plasma insulin levels in mouse at a dose 100 mg/kg/day,**p indicates <0.01. It is filed as functional. A digest of the protocol: as §2
For assay [13], the system named is Mus musculus. Put plainly: Evaluated in vivo for their ability to decrease plasma glucose levels in diabetic C57BL/KsJ ob/ob mouse at a dose 100 mg/kg/day,**p indicates <0.01. It counts as functional. In a few lines: as §2
The target of assay [14] is T1, Tyrosine-protein phosphatase non-receptor type 1 (Rattus norvegicus). The assay is described as follows: Inhibition of PTPase activity using recombinant r-PTP1B as the enzyme and IR-triphosphopeptide as substrate at 50 uM. In a few lines:
as §4

Assay [15] concerns Mus musculus. Put plainly: Evaluated in vivo for their ability to decrease plasma glucose levels in diabetic C57BL/KsJ db/db mouse at a dose 50 mg/kg/day, *p indicates <0.05. It is filed as functional. In a few lines:
as §1

For `Cc1oc(-c2ccc(C(F)(F)F)cc2)nc1COc1cccc(/C=C/C(C)n2oc(=O)[nH]c2=O)c1` (stereo not given), the Decrease in the assay with Mus musculus [1] is 83%; with Mus musculus [2] it was 41%. For the same compound, in the assay on Mus musculus [3], the Decrease entry is “inactive”. In addition, the inhibition (in general, the percentage by which the read-out fell short of the control) in [4] was 49%.
As to `C/C(=C\CC1OC(=O)NC1=O)c1cccc(OCCc2nc(-c3ccccc3)oc2C)c1` (stereo not given), in the assay with Mus musculus [5], the Decrease result is “inactive”. Moreover, the Decrease result in assay [6] and in assay [8] was “Not significant” each time. In addition, the inhibition in assay [4] was 36%. The IC50 result in assay [7] is reported as “Not significant”.
Take `Cc1c(C)c2c(c(C)c1O)CCC(C)(COc1ccc(CC3SC(=O)NC3=O)cc1)O2` (stereo not given) [TROGLITAZONE]: in assay [9], the inhibition was found to be 29%. Besides, in the assay with Mus musculus [10], the Decrease is 34%.
As for `Cc1oc(-c2ccc(OC(F)(F)F)cc2)nc1COc1cccc(C(C)CCn2oc(=O)[nH]c2=O)c1` (stereo not given), the figures for the Decrease (in the assay with Mus musculus [11]; in assay [6]; in assay [8]) were 41%, “Not significant” and “Not significant”, respectively. Further, the inhibition in assay [4] is 47%. The IC50 entry in [7] is “Not significant”.
Consider `Cc1oc(-c2ccc(C(F)(F)F)cc2)nc1COc1cccc(/C(=C/Cn2oc(=O)[nH]c2=O)c2ccccc2)c1`, for which the Decrease was found to be 74% with Mus musculus [12] and 55% in the assay on Mus musculus [13]. Further, the values for the inhibition in [4] and in [14] were 24% and 1.1%, respectively.
`C/C(=C/C=C/Cn1oc(=O)[nH]c1=O)c1cccc(OCc2nc(-c3ccccc3)oc2C)c1`: the Decrease in the assay with Mus musculus [15] is 19%; in [6] it was “Not significant”; in assay [8] it was “Not significant”. The compound also showed an inhibition in [4] of 55%. Further, the IC50 result in assay [7] is listed as “Not significant”.
